Assay results published in ChEMBL document CHEMBL5058577, “EUbOPEN Chemogenomics Library 2 (Multiplex)” (2022).
Where “and” joins values, the source holds several entries; their conditions need not be identical. Equal values may be shown once.

Tested on: Fibroblast
Test: Multiplex assay against human fibroblast
Format: toxicity, cell-based
Outline: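 With compound added, live cells were imaged on a CQ1 microscope at 37°C and 5% CO2; staining with Hoechst33342, BioTracker Green Microtubule Cytoskeleton Dye, MitoTracker Red and Annexin V Alexa Fluor 680 had been done at seeding. The CellPathfinder machine-learning gating scheme split cells into Hoechst high-intensity objects or normal cells, normal cells into healthy, pyknosed or fragmented nuclei, and pyknosed cells into mitotic or apoptotic. The tubulin, mitochondrial-mass and membrane-permeability phenotypes are per cents of healthy-nucleus cells.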

[1] = 12 h, 1 µM, compound concentration 1 uM, replicate 1
[2] = 12 h, 1 µM, compound concentration 1 uM, replicate 2
[3] = 12 h, 10 µM, compound concentration 10 uM, replicate 1
[4] = 12 h, 10 µM, compound concentration 10 uM, replicate 2
[5] = 24 h, 1 µM, compound concentration 1 uM, replicate 1
[6] = 24 h, 1 µM, compound concentration 1 uM, replicate 2
[7] = 24 h, 10 µM, compound concentration 10 uM, replicate 1
[8] = 24 h, 10 µM, compound concentration 10 uM, replicate 2
[9] = 48 h, 1 µM, compound concentration 1 uM, replicate 1
[10] = 48 h, 1 µM, compound concentration 1 uM, replicate 2
[11] = 48 h, 10 µM, compound concentration 10 uM, replicate 1
[12] = 48 h, 10 µM, compound concentration 10 uM, replicate 2

Compound: CCNC1(C(N)=O)CCN(c2ncnc3c2nc(-c2ccccc2Cl)n3-c2ccc(Cl)cc2)CC1 [OTENABANT]
- Population Apoptotic (%) [1]: 26%
- Population Fragmented Nuclei (%) [1]: 19%
- Population Healthy Nuclei (%) [1]: 63%
- Population Hoechst High Intensity Objects (%) [1]: 6%
- Population Membrane Permeable-Phenotype (%) [1]: 1%
- Population Mitochondria Different-Phenotype (%) [1]: 7%
- Population Mitotic Cells (%) [1]: 73%
- Population Normal (%) [1]: 93%
- Population Pyknosed Nuclei (%) [1]: 17%
- Population Tubulin-Different-Phenotype (%) [1]: 44%
- Total Cell Count [1]: 161
- Population Apoptotic (%) [2]: 37%
- Population Fragmented Nuclei (%) [2]: 25%
- Population Healthy Nuclei (%) [2]: 48%
- Population Hoechst High Intensity Objects (%) [2]: 2%
- Population Membrane Permeable-Phenotype (%) [2]: 6%
- Population Mitochondria Different-Phenotype (%) [2]: 10%
- Population Mitotic Cells (%) [2]: 62%
- Population Normal (%) [2]: 97%
- Population Pyknosed Nuclei (%) [2]: 26%
- Population Tubulin-Different-Phenotype (%) [2]: 50%
- Total Cell Count [2]: 156
- Population Apoptotic (%) [3]: 57%
- Population Fragmented Nuclei (%) [3]: 22%
- Population Healthy Nuclei (%) [3]: 64%
- Population Hoechst High Intensity Objects (%) [3]: 4%
- Population Membrane Permeable-Phenotype (%) [3]: 0%
- Population Mitochondria Different-Phenotype (%) [3]: 16%
- Population Mitotic Cells (%) [3]: 42%
- Population Normal (%) [3]: 95%
- Population Pyknosed Nuclei (%) [3]: 12%
- Population Tubulin-Different-Phenotype (%) [3]: 90%
- Total Cell Count [3]: 170
- Population Apoptotic (%) [4]: 40%
- Population Fragmented Nuclei (%) [4]: 30%
- Population Healthy Nuclei (%) [4]: 48%
- Population Hoechst High Intensity Objects (%) [4]: 3%
- Population Membrane Permeable-Phenotype (%) [4]: 12%
- Population Mitochondria Different-Phenotype (%) [4]: 18%
- Population Mitotic Cells (%) [4]: 59%
- Population Normal (%) [4]: 96%
- Population Pyknosed Nuclei (%) [4]: 21%
- Population Tubulin-Different-Phenotype (%) [4]: 87%
- Total Cell Count [4]: 216
- Population Apoptotic (%) [5]: 26%
- Population Fragmented Nuclei (%) [5]: 17%
- Population Healthy Nuclei (%) [5]: 66%
- Population Hoechst High Intensity Objects (%) [5]: 4%
- Population Membrane Permeable-Phenotype (%) [5]: 0%
- Population Mitochondria Different-Phenotype (%) [5]: 8%
- Population Mitotic Cells (%) [5]: 73%
- Population Normal (%) [5]: 95%
- Population Pyknosed Nuclei (%) [5]: 15%
- Population Tubulin-Different-Phenotype (%) [5]: 44%
- Total Cell Count [5]: 154
- Population Apoptotic (%) [6]: 34%
- Population Fragmented Nuclei (%) [6]: 27%
- Population Healthy Nuclei (%) [6]: 43%
- Population Hoechst High Intensity Objects (%) [6]: 5%
- Population Membrane Permeable-Phenotype (%) [6]: 9%
- Population Mitochondria Different-Phenotype (%) [6]: 14%
- Population Mitotic Cells (%) [6]: 65%
- Population Normal (%) [6]: 94%
- Population Pyknosed Nuclei (%) [6]: 29%
- Population Tubulin-Different-Phenotype (%) [6]: 57%
- Total Cell Count [6]: 155
- Population Apoptotic (%) [7]: 54%
- Population Fragmented Nuclei (%) [7]: 22%
- Population Healthy Nuclei (%) [7]: 64%
- Population Hoechst High Intensity Objects (%) [7]: 2%
- Population Membrane Permeable-Phenotype (%) [7]: 0%
- Population Mitochondria Different-Phenotype (%) [7]: 37%
- Population Mitotic Cells (%) [7]: 45%
- Population Normal (%) [7]: 97%
- Population Pyknosed Nuclei (%) [7]: 12%
- Population Tubulin-Different-Phenotype (%) [7]: 96%
- Total Cell Count [7]: 174
- Population Fragmented Nuclei (%) [8]: 37%
- Population Healthy Nuclei (%) [8]: 48%
- Population Hoechst High Intensity Objects (%) [8]: 5%
- Population Membrane Permeable-Phenotype (%) [8]: 7%
- Population Mitochondria Different-Phenotype (%) [8]: 30%
- Population Normal (%) [8]: 94%
- Population Pyknosed Nuclei (%) [8]: 13%
- Population Tubulin-Different-Phenotype (%) [8]: 88%
- Total Cell Count [8]: 235
- Population Apoptotic (%) [9]: 68%
- Population Fragmented Nuclei (%) [9]: 18%
- Population Healthy Nuclei (%) [9]: 69%
- Population Hoechst High Intensity Objects (%) [9]: 8%
- Population Membrane Permeable-Phenotype (%) [9]: 0%
- Population Mitochondria Different-Phenotype (%) [9]: 3%
- Population Mitotic Cells (%) [9]: 31%
- Population Normal (%) [9]: 91%
- Population Pyknosed Nuclei (%) [9]: 12%
- Population Tubulin-Different-Phenotype (%) [9]: 41%
- Total Cell Count [9]: 167
- Population Apoptotic (%) [10]: 59%
- Population Fragmented Nuclei (%) [10]: 33%
- Population Healthy Nuclei (%) [10]: 42%
- Population Hoechst High Intensity Objects (%) [10]: 5%
- Population Membrane Permeable-Phenotype (%) [10]: 13%
- Population Mitochondria Different-Phenotype (%) [10]: 18%
- Population Mitotic Cells (%) [10]: 40%
- Population Normal (%) [10]: 94%
- Population Pyknosed Nuclei (%) [10]: 23%
- Population Tubulin-Different-Phenotype (%) [10]: 72%
- Total Cell Count [10]: 143
- Population Apoptotic (%) [11]: 78%
- Population Fragmented Nuclei (%) [11]: 30%
- Population Healthy Nuclei (%) [11]: 61%
- Population Hoechst High Intensity Objects (%) [11]: 8%
- Population Membrane Permeable-Phenotype (%) [11]: 0%
- Population Mitochondria Different-Phenotype (%) [11]: 49%
- Population Mitotic Cells (%) [11]: 21%
- Population Normal (%) [11]: 91%
- Population Pyknosed Nuclei (%) [11]: 8%
- Population Tubulin-Different-Phenotype (%) [11]: 92%
- Total Cell Count [11]: 187
- Population Apoptotic (%) [12]: 61%
- Population Fragmented Nuclei (%) [12]: 46%
- Population Healthy Nuclei (%) [12]: 47%
- Population Hoechst High Intensity Objects (%) [12]: 2%
- Population Membrane Permeable-Phenotype (%) [12]: 7%
- Population Mitochondria Different-Phenotype (%) [12]: 26%
- Population Mitotic Cells (%) [12]: 38%
- Population Normal (%) [12]: 97%
- Population Pyknosed Nuclei (%) [12]: 6%
- Population Tubulin-Different-Phenotype (%) [12]: 89%
- Total Cell Count [12]: 299

Compound: CC(=O)O[C@H]1C(=O)[C@@]2(C)[C@H]([C@H](OC(=O)c3ccccc3)[C@]3(O)C[C@H](OC(=O)[C@H](O)[C@@H](NC(=O)c4ccccc4)c4ccccc4)C(C)=C1C3(C)C)[C@]1(OC(C)=O)CO[C@@H]1C[C@@H]2O [PACLITAXEL]
- Population Apoptotic (%) [3]: 65% and 41%
- Population Fragmented Nuclei (%) [3]: 19% and 23%
- Population Healthy Nuclei (%) [3]: 63% and 56%
- Population Hoechst High Intensity Objects (%) [3]: 5% and 3%
- Population Membrane Permeable-Phenotype (%) [3]: 0% and 1%
- Population Mitochondria Different-Phenotype (%) [3]: 10% and 9%
- Population Mitotic Cells (%) [3]: 34% and 58%
- Population Normal (%) [3]: 94% and 96%
- Population Pyknosed Nuclei (%) [3]: 16% and 19%
- Population Tubulin-Different-Phenotype (%) [3]: 17% and 19%
- Total Cell Count [3]: 167 and 151
- Population Apoptotic (%) [4]: 39% and 43%
- Population Fragmented Nuclei (%) [4]: 34% and 32%
- Population Healthy Nuclei (%) [4]: 39% and 32%
- Population Hoechst High Intensity Objects (%) [4]: 1%
- Population Membrane Permeable-Phenotype (%) [4]: 6% and 8%
- Population Mitochondria Different-Phenotype (%) [4]: 13% and 19%
- Population Mitotic Cells (%) [4]: 60% and 56%
- Population Normal (%) [4]: 98%
- Population Pyknosed Nuclei (%) [4]: 25% and 34%
- Population Tubulin-Different-Phenotype (%) [4]: 44% and 52%
- Total Cell Count [4]: 111 and 142
- Population Apoptotic (%) [7]: 70% and 60%
- Population Fragmented Nuclei (%) [7]: 19% and 21%
- Population Healthy Nuclei (%) [7]: 63% and 58%
- Population Hoechst High Intensity Objects (%) [7]: 1% and 3%
- Population Membrane Permeable-Phenotype (%) [7]: 0% and 1%
- Population Mitochondria Different-Phenotype (%) [7]: 9% and 13%
- Population Mitotic Cells (%) [7]: 29% and 40%
- Population Normal (%) [7]: 98% and 96%
- Population Pyknosed Nuclei (%) [7]: 16% and 20%
- Population Tubulin-Different-Phenotype (%) [7]: 12% and 24%
- Total Cell Count [7]: 164 and 155
- Population Apoptotic (%) [8]: 30% and 62%
- Population Fragmented Nuclei (%) [8]: 36% and 27%
- Population Healthy Nuclei (%) [8]: 45% and 43%
- Population Hoechst High Intensity Objects (%) [8]: 2% and 4%
- Population Membrane Permeable-Phenotype (%) [8]: 6% and 11%
- Population Mitochondria Different-Phenotype (%) [8]: 10% and 19%
- Population Mitotic Cells (%) [8]: 70% and 37%
- Population Normal (%) [8]: 97%
- Population Pyknosed Nuclei (%) [8]: 18% and 29%
- Population Tubulin-Different-Phenotype (%) [8]: 40% and 48%
- Total Cell Count [8]: 114 and 125
- Population Apoptotic (%) [11]: 76% and 84%
- Population Fragmented Nuclei (%) [11]: 31% and 28%
- Population Healthy Nuclei (%) [11]: 50% and 53%
- Population Hoechst High Intensity Objects (%) [11]: 4%
- Population Membrane Permeable-Phenotype (%) [11]: 0%
- Population Mitochondria Different-Phenotype (%) [11]: 16% and 18%
- Population Mitotic Cells (%) [11]: 23% and 16%
- Population Normal (%) [11]: 95%
- Population Pyknosed Nuclei (%) [11]: 17%
- Population Tubulin-Different-Phenotype (%) [11]: 20% and 23%
- Total Cell Count [11]: 177 and 150
- Population Apoptotic (%) [12]: 54% and 56%
- Population Fragmented Nuclei (%) [12]: 48% and 41%
- Population Healthy Nuclei (%) [12]: 42% and 47%
- Population Hoechst High Intensity Objects (%) [12]: 0% and 1%
- Population Membrane Permeable-Phenotype (%) [12]: 3% and 8%
- Population Mitochondria Different-Phenotype (%) [12]: 9% and 14%
- Population Mitotic Cells (%) [12]: 45% and 43%
- Population Normal (%) [12]: 100% and 98%
- Population Pyknosed Nuclei (%) [12]: 8% and 11%
- Population Tubulin-Different-Phenotype (%) [12]: 40% and 54%
- Total Cell Count [12]: 129 and 146
